# Rows were chosen to be rich in hits. Some 3.5% of all compounds tested hit in one or more screens of this group.
# MrgX1 agonist: human MrgX1 receptor agonism, primary screen; Q96LB2; MrgX1-HEK293 cells, Fluo-4 calcium fluorescence, agonist mode; active compounds read high; B-score at 10 µM; actives 0.44% (n = 310,000); AID 588627;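 active = calcium response B-score plate-corrected fluorescence ratio at least 3 library SD, with starting fluorescence B-score inside 5 SD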
# Target sequence (Q96LB2 whole entry, looked up): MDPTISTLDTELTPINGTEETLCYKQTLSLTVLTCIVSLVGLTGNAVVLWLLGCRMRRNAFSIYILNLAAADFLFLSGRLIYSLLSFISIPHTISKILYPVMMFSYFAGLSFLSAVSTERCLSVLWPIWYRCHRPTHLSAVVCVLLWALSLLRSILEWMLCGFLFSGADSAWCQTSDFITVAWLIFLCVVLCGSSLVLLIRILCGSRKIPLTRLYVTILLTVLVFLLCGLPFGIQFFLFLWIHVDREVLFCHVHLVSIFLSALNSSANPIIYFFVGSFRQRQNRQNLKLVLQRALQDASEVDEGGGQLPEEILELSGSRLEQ
#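 Assay system: stable human MrgX1 HEK293 cell line. Quantity: 15,000 cells per well. Schedule: cells plated overnight, dye loaded 0.5 h 37 °C, 0.5 h room temperature. Detection: Fluo-4 NW calcium-flux fluorescence, kinetic read. Read-out basis: peak-minus-minimum fluorescence over baseline, converted to B scores. Control set: positive and negative control wells on each plate.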
# MrgX1 allo act: allosterically activates human MrgX1 receptor signaling; actives 0.63% (n = 310,000); MrgX1-HEK293, Fluo-4 calcium flux, FDSS; active compounds read high; B-score at 10 µM; Q96LB2; AID 588675;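 active = plate-corrected calcium response at least 3 library SD above typical, normal starting fluorescence, not activating the receptor alone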;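 also: compound read alongside a low EC10 to EC30 dose of BAM8-22 agonist; peak minus trough fluorescence over baseline measured at the second addition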
# MrgX1 antagonist: blocks BAM8-22 activation of human MrgX1 receptor; Q96LB2; MRGX1-HEK293 calcium flux, Fluo-4, BAM8-22 antagonism; active compounds read low; B-score at 10 µM; actives 1.3% (n = 310,000); AID 588676;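 active = calcium-response B-score plate-corrected more than 3 library SD below zero, starting fluorescence within 5 deviations, no agonist response on first addition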;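 also: peak minus trough fluorescence over baseline after final BAM8-22 challenge near maximal dose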
# RGS4 act: potentiators or activators of RGS4. actives 0.92% (n = 310,000). HEK293 M3R/inducible RGS4, carbachol calcium flux Fluo4; active compounds read low. B-score at 10 µM;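 active = B-score of the integrated calcium signal more than 4 SD below the library mean, with starting fluorescence not abnormally high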;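 also: negative B-score means reduced calcium response which marks RGS4 activation or potentiation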
#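 Test system: HEK293 cells with stable M3R and inducible RGS4; also added: carbachol at ECmax as muscarinic agonist stimulus; schedule: dye loading 30 min 37 °C, buffer rest 30 min RT; technique: kinetic calcium fluorescence imaging with Fluo4-AM dye, 2 µM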
# RGS4 block: human RGS4 inhibition; P49798; B-score at 10 µM; AID 463165; HEK293 M3R/RGS4 inducible, Fluo-4 calcium flux; active compounds read high; triggered by carbachol at its EC20; actives 0.45% (n = 310,000);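 active = B-score, a plate-corrected calcium signal, over three deviations above library mean, with baseline fluorescence within five deviations of library mean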;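 also: RGS4 expression induced by doxycycline in cells with stable M3 receptor; B-score is computed from the integrated fluorescence ratio over baseline after carbachol; higher B-score means a larger calcium signal and so more RGS4 inhibition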
# Target sequence (P49798 whole entry, looked up): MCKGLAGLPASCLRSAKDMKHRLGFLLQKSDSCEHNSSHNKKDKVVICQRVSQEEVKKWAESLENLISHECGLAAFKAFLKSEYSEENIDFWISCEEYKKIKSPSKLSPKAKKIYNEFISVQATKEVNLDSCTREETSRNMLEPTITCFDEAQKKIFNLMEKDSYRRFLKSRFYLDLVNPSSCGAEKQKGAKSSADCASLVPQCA
# * hit, by the source's call; i = inactive; . = not tested or not shown; ! = not active in a repeat.
SMILES,MrgX1 agonist,MrgX1 allo act,MrgX1 antagonist,RGS4 act,RGS4 block
O=C(CCC(=O)OCc1cccc([N+](=O)[O-])c1)Nc1ccccc1Cl,i,i,i,i,i
COc1ccc(CCNC(=O)c2cc(C(=O)c3cc(C)ccc3O)cn(CCc3ccc(OC)cc3)c2=O)cc1,i,i,i,-8.7*,i
Cc1cc(C)cc(NC(=O)OCCN2CCN(Cc3ccccc3)CCC2=O)c1,i,i,i,i,i
Cc1ccc(N(CN2C(=O)C3C4CCC(C4)C3C2=O)C(=O)c2ccco2)cc1 (stereo unspecified),i,i,i,i,i
O=C(Nc1ccccc1)c1ccc[nH]1,i,i,i,i,i
C(=N\Nc1nc(-c2ccccc2)cs1)/c1ccco1,i,i,-6.7*,i,i
O=C(CCSc1ccc(Cl)cc1)N1CCN(c2ccc(O)cc2)CC1,i,i,i,-7.2*,i
COc1ccc(CCN2C(=NC(=O)CCC(=O)O)SC3CS(=O)(=O)CC32)cc1OC (stereo unspecified),i,i,-5.2*,i,i
Cc1nn(-c2ccccc2)c(Cl)c1C(=O)N1CCN(c2ncnc3c2cnn3-c2ccccc2)CC1,i,i,-7.6*,i,i
Cc1ccc(C(C)C)c(OCC(=O)NCC(c2cccs2)N2CCOCC2)c1 (stereo unspecified),28*,i,i,i,i
CCOc1ccc(NC(=O)COC(=O)COc2cccc3c2OC(C)(C)C3)cc1,i,i,i,i,i
COc1ccccc1NC(=O)c1cc2ccccc2o/c1=N\O,i,i,i,i,11*
CN1C2CC(OC(=O)C(CO)c3ccccc3)CC1C1OC12 (stereo unspecified),i,i,i,-7.9*!,i
CC1CCN(c2ccccc2NC(=O)c2cc3ccccc3o2)CC1,i,i,i,-7.4*,i
N#Cc1ccc(OCC(=O)Nc2ccc3[nH]c(=O)[nH]c3c2)cc1,i,i,i,i,i
Cc1cccc(COC(=O)C(Cc2ccccc2)NC(N)=O)c1 (stereo unspecified),i,i,i,i,i
Cc1cc(NC(=O)NC(=O)c2ccccc2F)no1,i,i,i,i,i
N#C/C(=C/c1ccc(N2CCCCC2)cc1)c1cccc(F)c1,i,i,i,i,i
CCOc1cc(/C=N/Nc2nc(-c3cccc(S(=O)(=O)N4CCCC4)c3)cs2)ccc1O,i,i,i,-8.8*,i
CCCOc1ccc(N)cc1N,i,i,-6.7*,i,i
CN(C)N1C(N)=C(C#N)C(c2cccc([N+](=O)[O-])c2)C2=C1CC(C)(C)CC2=O (stereo unspecified),.,.,.,i,i
CC[N+](CC)(CC)CCOc1ccc(/C=C/c2ccccc2)cc1,i,i,-5.1*,.,.
CC(C)CN(CC(C)C)S(=O)(=O)N1CCC(C(=O)NCc2ccc(F)cc2)CC1,i,i,i,i,i
Cc1nn(C)c(Oc2cccc(C(F)(F)F)c2)c1C=O,i,i,-5.9*,i,i
COCCn1nnnc1C(c1ccccc1OC)N1CCN(c2ccccc2F)CC1 (stereo unspecified),i,i,i,i,i
SMILES,MrgX1 agonist,MrgX1 allo act,MrgX1 antagonist,RGS4 act,RGS4 block
COc1ccc(-c2csc(/C(C#N)=C\c3ccc(OC)c([N+](=O)[O-])c3)n2)cc1,i,i,i,i,i
Cc1ccc(/C=C2/C(=O)ON=C2c2ccccc2)o1,43*,i,i,i,i
Cc1ncc(CO)c(/C=N/NC(=O)c2cc(Br)ccc2O)c1O,i,i,i,i,i
COc1ccc(-c2cc(C(=O)Nc3ccccc3O)c3ccccc3n2)cc1OC,i,i,i,-7.3*,i
COc1cc(/C=C/c2[nH]c(=O)[nH]c(=O)c2[N+](=O)[O-])cc(OC)c1O,i,i,i,i,i
COc1ccc(CCN=C(N)NS(=O)(=O)c2ccc(C)c(C)c2)cc1OC,i,i,i,i,i
C=CCn1c(COc2cc(C)ccc2C(C)C)nnc1SCC(=O)c1c(N)n(C)c(=O)n(C)c1=O,i,i,-4.7*,i,i
Cc1ccc(C(=O)C[n+]2cc(Br)cc(Br)c2)cc1,i,15*,i,i,i
Cc1onc(-c2ccccc2)c1C(=O)NC(=S)NNC(=O)c1ccco1,60*,i,i,i,i
Cc1ccc(C(=O)NNC(=O)C2CCN(C(=O)OC(C)(C)C)CC2)cc1,i,i,i,i,i
Cc1ccc(S(=O)(=O)N2CCN(Cc3ccco3)CC2)c(C)c1,i,i,i,i,i
COc1ccc(CC(=O)Nc2ccc(-c3nnc(-c4ccccc4)o3)cc2)cc1OC,i,i,i,i,i
COC(=O)c1ccc(NC(=O)c2ccc[n+]([O-])c2)cc1,i,i,i,i,i
Cc1n[nH]c(C)c1N=Nc1cc(Cl)ccc1Cl,i,i,-5.4*,i,i
O=C(NCCN1C(=O)S/C(=C\c2ccc(OC(F)F)cc2)C1=O)[C@@H]1CCCN1C(=O)c1cccs1,i,8.2*,i,i,i
O=C(CNC(=S)NC(=O)c1ccccc1)c1ccccc1,i,i,i,i,i
COCCN(C(=O)COC(=O)CCC(=O)c1ccc(Cl)cc1)c1c(N)n(Cc2ccccc2)c(=O)[nH]c1=O,i,i,i,i,i
COc1cccc(OCC(=O)Nc2c3c(nn2-c2ccccc2)CS(=O)(=O)C3)c1,i,i,i,i,i
O=c1c(C(c2ccccc2)c2c(O)sc3ccccc3c2=O)c(O)sc2ccccc12,i,i,-4.6*,i,i
Cc1c(N=C2N=C(NC(=O)c3cccs3)c3ccccc32)c(=O)n(-c2ccccc2)n1C,33*,i,i,i,i
COc1cc(/C=C/C(=O)NCCc2ccc(S(N)(=O)=O)cc2)ccc1OCC#N,i,12*,i,i,i
N#Cc1ccc(C(=O)Nc2nnc(-c3cccs3)o2)cc1,i,i,i,i,i
Cc1cc(C)cc(N=Cc2[nH]c3ccc(Br)c(Cl)c3c2O)c1,39*,i,i,i,i

# Screening results (PubChem)
